# According to ChEMBL document CHEMBL3792362 (Bioorg Med Chem Lett, 2016):
# Active and inactive are the calls of the source. The calls are words filed in the database; no cut-off is given here.
# Legend:
# U-937 [1] = assay: Inhibition of LPS/IFN-gamma-induced PGE2 production in PMA-treated human U937 cells at 25 uM after 17 to 20 hrs by enzyme immunoassay relative to control; type: functional
# Outline: (§1)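 Cells (5 × 10⁵/well) attached 24 h, then stimulated with recombinant IFN-γ 100 U/mL and LPS 2 µg/mL with or without compound (DMSO vehicle, 0.1% final), 17–20 h at 37 °C, 5% CO₂. U937 were first differentiated with 200 nM PMA for 24 h, then serum-free overnight. Supernatant PGE₂ quantified against standard curves; dose-response 0.78–50 µM, means ± SD of three samples.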
# [2] = Cytotoxicity against mouse RAW264.7 cells assessed as cell viability at 25 uM by MTT assay relative to control; type: cell-based; conditions: read-out: Activity
# Outline: (§2)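 After 17–20 h stimulation with 100 U/mL IFN-γ plus 2 µg/mL LPS (±compound, DMSO final 0.1%) at 37 °C, 5% CO₂, supernatant removed; MTT (5 mg/mL stock, 20 µL) added, 4 h at 37 °C; formazan dissolved in DMSO, absorbance at 570 nm. U937 were PMA-differentiated (200 nM, 24 h), then serum-free overnight; RAW264.7 grown in DMEM/10% FBS.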
# [3] = Cytotoxicity against PMA-treated human U937 cells assessed as cell viability at 25 uM by MTT assay relative to control; type: cell-based, U-937; conditions: read-out: Activity; outline: as §2
# RAW264.7 [4] = assay: Inhibition of LPS/IFN-gamma-induced nitric oxide production in mouse RAW264.7 cells at 25 uM relative to control; type: functional
# RAW264.7 [5] = assay: Inhibition of LPS/IFN-gamma-induced PGE2 production in mouse RAW264.7 cells at 25 uM after 17 to 20 hrs by enzyme immunoassay relative to control; type: functional; outline: as §1
# RAW264.7 [6] = assay: Inhibition of LPS/IFN-gamma-induced PGE2 production in mouse RAW264.7 cells after 17 to 20 hrs by enzyme immunoassay; type: functional, cell-based; outline: as §1
# U-937 [7] = assay: Inhibition of LPS/IFN-gamma-induced PGE2 production in PMA-treated human U937 cells after 17 to 20 hrs by enzyme immunoassay; type: functional, cell-based; outline: as §1
# [8] = target: T1, Prostaglandin G/H synthase 1 (Ovis aries) (UniProt P05979); assay: Inhibition of ovine COX1 at 25 uM by ELISA relative to control
# T1 sequence (whole entry): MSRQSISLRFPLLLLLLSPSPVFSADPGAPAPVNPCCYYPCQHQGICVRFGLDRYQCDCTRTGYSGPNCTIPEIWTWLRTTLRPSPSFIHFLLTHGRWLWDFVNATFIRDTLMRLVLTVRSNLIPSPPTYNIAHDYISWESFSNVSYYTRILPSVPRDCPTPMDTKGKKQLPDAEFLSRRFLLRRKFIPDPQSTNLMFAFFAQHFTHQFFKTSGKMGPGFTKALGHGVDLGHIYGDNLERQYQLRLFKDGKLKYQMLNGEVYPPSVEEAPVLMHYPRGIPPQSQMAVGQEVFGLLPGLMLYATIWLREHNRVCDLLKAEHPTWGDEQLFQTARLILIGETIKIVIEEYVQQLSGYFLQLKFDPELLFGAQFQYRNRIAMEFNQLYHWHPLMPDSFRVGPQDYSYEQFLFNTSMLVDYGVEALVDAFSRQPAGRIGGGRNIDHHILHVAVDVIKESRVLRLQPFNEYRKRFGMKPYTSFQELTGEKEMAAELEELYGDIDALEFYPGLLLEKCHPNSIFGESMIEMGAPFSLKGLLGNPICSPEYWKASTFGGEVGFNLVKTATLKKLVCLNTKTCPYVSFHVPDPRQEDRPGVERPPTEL
# Outline: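 COX-1 (ovine) inhibition measured with a commercial ovine/human COX inhibitor screening ELISA kit per manufacturer's protocol; prostaglandin concentrations read on a microplate reader and calculated from standard curves.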
# [9] = Inhibition of COX in CD1 mouse epidermal microsomes using [14C]arachidonic acid as substrate assessed as PGE2, PGF2alpha, and PGD2 formation by TLC/liquid scintillation spectrometry method; set-up: species or system Skin epidermis
# [10] = Inhibition of COX in CD1 mouse epidermal cytosolic fractions using [14C]arachidonic acid as substrate assessed as PGE2, PGF2alpha, and PGD2 formation by TLC/liquid scintillation spectrometry method
# RAW264.7 [11] = assay: Inhibition of LPS/IFN-gamma-induced PGE2 production in mouse RAW264.7 cells at 5 uM after 17 to 20 hrs by enzyme immunoassay relative to control; conditions: RAW264.7, read-out: INH
# U-937 [12] = assay: Inhibition of LPS/IFN-gamma-induced PGE2 production in PMA-treated human U937 cells at 5 uM after 17 to 20 hrs by enzyme immunoassay relative to control; conditions: U-937, read-out: INH
# [13] = Cytotoxicity against mouse RAW264.7 cells assessed as cell viability at 5 uM by MTT assay relative to control
# [14] = Cytotoxicity against PMA-treated human U937 cells assessed as cell viability at 5 uM by MTT assay relative to control
compound,measurement,setting,value
Cc1ccc(/C=C2\CCC/C(=C\c3ccc(Cl)c(Cl)c3)C2=O)cc1,inhibition at 25 µM,U-937 [1],68%
same,viability at 25 µM,[2],95%
same,viability at 25 µM,[3],100%
same,inhibition at 25 µM,RAW264.7 [4],71%
same,inhibition at 25 µM,RAW264.7 [5],64%
COc1cc(/C=C2\CCC/C(=C\c3ccc(O)cc3)C2=O)ccc1O,inhibition at 25 µM,U-937 [1],88%
same,viability at 25 µM,[2],< 50%
same,viability at 25 µM,[3],100%
same,IC50,RAW264.7 [6],1.9 µM
same,IC50,U-937 [7],0.92 µM
same,inhibition at 25 µM,RAW264.7 [4],100%
same,inhibition,[8],inactive
same,inhibition at 25 µM,RAW264.7 [5],96%
COc1cccc(/C=C2\CCC/C(=C\c3ccc(-c4ccc(F)cc4)cc3)C2=O)c1OC,inhibition at 25 µM,U-937 [1],68%
same,viability at 25 µM,[2],90%
same,viability at 25 µM,[3],98%
same,inhibition,RAW264.7 [4],inactive
same,inhibition at 25 µM,RAW264.7 [5],51%
O=C1/C(=C/c2ccc(-c3ccc(F)cc3)cc2)CCC/C1=C\c1ccc(Cl)c(Cl)c1,inhibition at 25 µM,U-937 [1],76%
same,viability at 25 µM,[2],100%
same,viability at 25 µM,[3],94%
same,inhibition,RAW264.7 [4],inactive
same,inhibition at 25 µM,RAW264.7 [5],59%
COc1ccc(/C=C2\CCC/C(=C\c3ccc(O)c(OC)c3)C2=O)cc1,inhibition at 25 µM,U-937 [1],86%
same,viability at 25 µM,[2],< 50%
same,viability at 25 µM,[3],100%
same,IC50,RAW264.7 [6],0.78 µM
same,IC50,U-937 [7],0.95 µM
same,inhibition at 25 µM,RAW264.7 [4],100%
same,inhibition,[8],inactive
same,inhibition at 25 µM,RAW264.7 [5],96%
COc1cc(/C=C/C(=O)CC(=O)/C=C/c2ccc(O)c(OC)c2)ccc1O [CURCUMIN],inhibition at 25 µM,U-937 [1],94%
same,viability at 25 µM,[2],90%
same,viability at 25 µM,[3],95%
same,IC50,RAW264.7 [6],16 µM
same,IC50,U-937 [7],1.88 µM
same,inhibition at 25 µM,RAW264.7 [4],85%
same,inhibition,[8],inactive
same,IC50,[9],52 µM
same,IC50,[10],5 µM
same,inhibition at 25 µM,RAW264.7 [5],78%
CS(=O)(=O)Nc1ccc([N+](=O)[O-])cc1Oc1ccccc1 [NIMESULIDE],IC50,RAW264.7 [6],< 0.078 µM
same,IC50,U-937 [7],< 0.078 µM
same,inhibition at 5 µM,RAW264.7 [11],66%
same,inhibition at 5 µM,U-937 [12],89%
same,viability at 5 µM,[13],100%
same,viability at 5 µM,[14],100%
CCN(CC)c1ccc(/C=C2\CCC/C(=C\c3ccc(-c4ccc(F)cc4)cc3)C2=O)cc1,inhibition at 25 µM,U-937 [1],72%
same,viability at 25 µM,[2],94%
same,viability at 25 µM,[3],100%
same,inhibition,RAW264.7 [4],inactive
same,inhibition at 25 µM,RAW264.7 [5],65%
COc1cccc(/C=C2\CCC/C(=C\c3ccc(C)cc3)C2=O)c1OC,inhibition at 25 µM,U-937 [1],83%
same,viability at 25 µM,[2],100%
same,viability at 25 µM,[3],100%
same,IC50,RAW264.7 [6],12 µM
same,IC50,U-937 [7],3.44 µM
same,inhibition,U-937 [7],Dose-dependent effect
same,inhibition at 25 µM,RAW264.7 [4],95%
same,inhibition,[8],inactive
same,inhibition at 25 µM,RAW264.7 [5],83%
Cc1ccc(/C=C2\CCC/C(=C\c3ccc(C)o3)C2=O)cc1,inhibition at 25 µM,U-937 [1],84%
same,viability at 25 µM,[2],83%
same,viability at 25 µM,[3],98%
same,IC50,RAW264.7 [6],4.86 µM
same,IC50,U-937 [7],1.65 µM
same,inhibition,U-937 [7],Dose-dependent effect
same,inhibition at 25 µM,RAW264.7 [4],99%
same,inhibition,[8],inactive
same,inhibition at 25 µM,RAW264.7 [5],92%
COC(=O)[C@@H](N)CCCNC(=N)N[N+](=O)[O-] [L-NAME],inhibition at 25 µM,RAW264.7 [4],53%
COc1cccc(/C=C2\CCC/C(=C\c3ccc(Cl)c(Cl)c3)C2=O)c1OC,inhibition at 25 µM,U-937 [1],58%
same,viability at 25 µM,[2],77%
same,viability at 25 µM,[3],100%
same,inhibition at 25 µM,RAW264.7 [4],90%
same,inhibition at 25 µM,RAW264.7 [5],73%
Cc1ccc(/C=C2\CCC/C(=C\c3cccc4ccccc34)C2=O)cc1,inhibition at 25 µM,U-937 [1],66%
same,viability at 25 µM,[2],100%
same,viability at 25 µM,[3],94%
same,inhibition,RAW264.7 [4],inactive
same,inhibition at 25 µM,RAW264.7 [5],74%
O=C1/C(=C/c2ccc(Br)cc2)CCC/C1=C\c1ccc(-c2ccc(F)cc2)cc1,inhibition at 25 µM,U-937 [1],66%
same,viability at 25 µM,[2],92%
same,viability at 25 µM,[3],98%
same,inhibition,RAW264.7 [4],inactive
same,inhibition at 25 µM,RAW264.7 [5],53%
CCN(CC)c1ccc(/C=C2\CCC/C(=C\c3ccc(O)c(OC)c3)C2=O)cc1,inhibition at 25 µM,U-937 [1],85%
same,viability at 25 µM,[2],< 50%
same,viability at 25 µM,[3],100%
same,inhibition at 25 µM,RAW264.7 [4],100%
same,inhibition at 25 µM,RAW264.7 [5],95%
COc1cc(/C=C2\CCC/C(=C\c3ccc(C)cc3)C2=O)ccc1O,inhibition at 25 µM,U-937 [1],85%
same,viability at 25 µM,[2],< 50%
same,viability at 25 µM,[3],100%
same,inhibition at 25 µM,RAW264.7 [4],100%
same,inhibition at 25 µM,RAW264.7 [5],95%
COc1cc(/C=C2\CCC/C(=C\c3ccc(Br)cc3)C2=O)ccc1O,inhibition at 25 µM,U-937 [1],87%
same,viability at 25 µM,[2],< 50%
same,viability at 25 µM,[3],100%
same,inhibition at 25 µM,RAW264.7 [4],100%
same,inhibition at 25 µM,RAW264.7 [5],96%
